Source: ChEMBL document CHEMBL1914330 (Eur J Med Chem, 2011)
Calls of active or inactive are those of the source. No cut-off for these calls is given here.

Experiments:
[1] = test system: HeLa; test: Antiproliferative activity against human HeLa cells after 2 days by coulter counter analysis; format: functional, cell-based; conditions: 48 h
Procedure, shortened: (§1)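 Cells suspended at 300,000–500,000 cells/mL and mixed 1:1 with diluted compound. Incubated at 37 °C for two days, then counted with a Coulter counter. IC50 is the concentration inhibiting proliferation by 50%, as mean ± SE from dose-response curves of at least three independent experiments.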

[2] = test system: MOLT-4; test: Antiproliferative activity against human MOLT4 cells after 2 days by coulter counter analysis; format: functional, cell-based; conditions: MOLT-4, 48 h
[3] = test system: FM3A; test: Antiproliferative activity against mouse FM3A cells after 2 days by coulter counter analysis; format: functional, cell-based; conditions: 48 h
[4] = test system: CCRF-CEM; test: Antiproliferative activity against human CEM cells after 2 days by coulter counter analysis; format: functional, cell-based; conditions: 48 h; procedure, shortened: as §1
[5] = test system: L1210; test: Antiproliferative activity against mouse L1210 cells after 2 days by coulter counter analysis; format: functional, cell-based; conditions: L1210, 48 h; procedure, shortened: as §1
[6] = organism: Bos taurus; test: Inhibition of bovine brain tubulin polymerization at 20 uM after 20 mins by turbidimetry
Procedure, shortened: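 Purified bovine brain tubulin at 10 µM was preincubated with compound in glutamate buffer at 30 °C, then cooled to 0 °C and GTP added. Samples were warmed to 30 °C in a recording spectrophotometer and assembly followed by turbidity.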

[7] = Antiproliferative activity against human taxol-resistant A549-T12 cells after 72 hrs by MTT assay; format: functional, cell-based; conditions: A549, 72 h
Procedure, shortened: (§2)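 Cells seeded at 8 × 10³ per well in complete medium and exposed to a range of compound concentrations at 37 °C for 72 h. Viability read by MTT test. IC50 taken as the concentration inhibiting proliferation by 50%.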

[8] = test system: CCRF-CEM; test: Antiproliferative activity against human CEM cells after 72 hrs by MTT assay; format: functional, cell-based; procedure, shortened: as §2
[9] = Antiproliferative activity against human vinblastine-resistant CEM/VBL100 cells after 72 hrs by MTT assay; format: functional, cell-based; conditions: CEM/VBL100, 72 h; procedure, shortened: as §2

Row | Compound | IC50 [1] [µM] | IC50 [2] [µM] | IC50 [3] [µM] | IC50 [4] [µM] | IC50 [5] [µM] | inhibition [6] | IC50 [7] [µM] | IC50 [8] [µM] | IC50 [9] [µM]
1 | COc1cc(C(=O)c2sc(N(C)Cc3ccccc3)nc2N)cc(OC)c1OC | > 200 | > 200 | > 200 | > 200 | > 200 | – | – | – | –
2 | COc1cc(C(=O)c2sc(N(C)C)nc2N)cc(OC)c1OC | 8.2 | – | 12 | 11 | 11 | inactive | – | – | –
3 | CC(=O)O[C@H]1C(=O)[C@@]2(C)[C@H]([C@H](OC(=O)c3ccccc3)[C@]3(O)C[C@H](OC(=O)[C@H](O)[C@@H](NC(=O)c4ccccc4)c4ccccc4)C(C)=C1C3(C)C)[C@]1(OC(C)=O)CO[C@@H]1C[C@@H]2O [PACLITAXEL] | – | – | – | – | – | – | 0.075 | – | –
4 | CCN(CC)c1nc(N)c(C(=O)c2cc(OC)c(OC)c(OC)c2)s1 | 38 | – | 115 | 78 | 62 | inactive | – | – | –
5 | COc1ccc(C(=O)c2sc(N3CCCC3)nc2N)cc1OC | 36 | 31 | 112 | 19 | 60 | – | – | – | –
6 | COc1cc(C(=O)c2sc(N)nc2N)cc(OC)c1OC | 31 | – | 63 | 42 | 48 | inactive | – | – | –
7 | CC[C@]1(O)C[C@@H]2CN(CCc3c([nH]c4ccccc34)[C@@](C(=O)OC)(c3cc4c(cc3OC)N(C)[C@H]3[C@@](O)(C(=O)OC)[C@H](OC(C)=O)[C@]5(CC)C=CCN6CC[C@]43[C@@H]65)C2)C1 [VINBLASTINE] | – | – | – | – | – | – | – | 0.004 | 0.23
8 | COc1cc(C(=O)c2sc(N3CCCCC3)nc2N)cc(OC)c1OC | 11 | 16 | 39 | 22 | 43 | inactive | – | – | –
9 | COc1cccc(C(=O)c2sc(N3CCCC3)nc2N)c1 | > 200 | > 200 | > 200 | > 200 | > 200 | – | – | – | –
10 | COc1cc(C(=O)c2sc(N3CCOCC3)nc2N)cc(OC)c1OC | 8.8 | 22 | 24 | 25 | 38 | inactive | – | – | –
11 | CCCCN(C)c1nc(N)c(C(=O)c2cc(OC)c(OC)c(OC)c2)s1 | 31 | 32 | 47 | 42 | 53 | – | – | – | –
12 | Nc1nc(N2CCCC2)sc1C(=O)c1ccccc1 | > 200 | > 200 | > 200 | > 200 | > 200 | – | – | – | –
13 | Nc1nc(N2CCCC2)sc1C(=O)c1ccc(Cl)cc1 | > 200 | > 200 | > 200 | > 200 | > 200 | – | – | – | –
14 | Nc1nc(N2CCCC2)sc1C(=O)c1ccc(Br)cc1 | > 200 | > 200 | > 200 | > 200 | > 200 | – | – | – | –
15 | COc1ccc(/C=C\c2cc(OC)c(OC)c(OC)c2)cc1O [COMBRETASTATIN A4] | 0.002 | – | – | 0.002 | 0.003 | – | – | – | –
16 | COc1ccccc1C(=O)c1sc(N2CCCC2)nc1N | 185 | > 200 | > 200 | 171 | > 200 | – | – | – | –
17 | COc1ccc(C(=O)c2sc(N3CCCC3)nc2N)cc1 | > 200 | > 200 | > 200 | > 200 | > 200 | – | – | – | –
